Data reported in the RNAGym collection of RNA variant scans (doi:10.1126/science.aae0568).
Fewer inactive variants are shown than the library holds.

B1: tRNA (parent)
chain: GUUCCGUUGGCGUAAUGGUAACGCGUCUCCCUCCUAAGGAGAAGACUGCGGGUUCGAGUCCCGUACGGAACG

Variants of: B1
Experiment: yeast fitness relative to wild type (ratio to wild type); higher = fitter; tRNA-Arg(CCU), competitive growth, 37 C, YPD
Outline: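 Genotype frequency changes were the basis for Darwinian fitness relative to wild type. The frequencies came from 100-nucleotide paired-end sequencing of gene amplicons from the start population and each end population of pooled yeast strains with tRNA-Arg(CCU) gene variants at the native locus. Competition ran in YPD at 37°C for 24 hours in six replicates, genotypes needed ≥ 100 starting reads, and estimates < 0.5 were set to 0.5.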

Variant	yeast fitness
GUUCCGUUGGCGUAAUGGUAAAGCGUCUCCCUCCUAAGGAGACGACUGCGGGUUCGAGUCCCCUACAGAACG	≤ 0.5
GUUCCGUUGGCGUAAUGGUAAAGCGUCUCCCUCCUAAGGAGAAGCCUGCGGGUUCGAGUCUCGUACGGAACG	0.604
GUUCCGUUGGCGUAAUGGUAAAGAGCCUCCCUCCCAAGGAGAAGACUGCGGGUUCGAGUCCCGUACGGAACG	≤ 0.5
GUUCCGUUGGCGUAAUGGUAAAGCGUCUCCCUCCUAAGGAGUAGACUGCGGGUUCGAGUCCUGUACGGAACG	0.549
GUUCCGUUGGCGUAAUGGUAAAGCGUAUCCCUCCUUAGCAGAAGACUGCGGGUUCGAGUCCCGUACGGAACG	≤ 0.5
GUUCCGUUGGCGUAAUGGUAAAGGGUCUCCCUCCUAAGGAGAAGACUGCGGGCUCGAGUCCCGUACGGAACG	≤ 0.5
GUUCCGUUGGCGUAAUGGUAAAGCGUCUCCCUCCUAAGGAGAGGACUGCGGGUUCGAGUCCCUAACGGAACG	≤ 0.5
GUUCCGUUGGCGUAAUGGUAAAGAGCCUCCCUCCUAAGGAGAAGACUGCGGGUUCGAGUCCCGUACGGAACG	0.559
GUUCCGUUGGCGUAAUGGUAAAGCGUCUCCCUCCUAAGGUGACGACUACGGGUUCGAGUCCCGUACGGUACG	≤ 0.5
GUUCCGUUGGCGUAAUGGUAAAGGGUCUCCCUCCUGAGCAGAAGACUGCGGGUUCGAGUCCCGUAUGGAACG	≤ 0.5
GUUCCGUUGGCGUAAUGGUAAAGUGUCACCCUCCUAGGGAGAAGACUGCGGGUUCGAGUCCCGUACGGAACG	≤ 0.5
GUUCCGUUGGCGUAAUGGUAAAGAGCCUCCCUCCUAAGGAGAAGACUGUGGGUUCGAGUCCCGAACGGAACG	≤ 0.5
GUUCCGUUGGCGUAAUGGUAAAGCGUCUCCCUCCUAAGGGGAAGACUGCGGGUUCGAGUCCCGUACGGAACG	0.671
GUUCCGUUGGCGUAAUGGUAAAGCGUCUCCCUCCUAAGGAGAAGACUGCGGGUUCGAGUCCCGUCCGGAACG	0.836
GUUCCGUUGGCGUAAUGGUAAAGCGUCUCCCUCCUAAGGAGAUGACUGCGGGUUCGAGUCCCGUACGAAACG	≤ 0.5
GUUCCGUUGGCGUAAUGGUAAAGGGUCUCCCUCCUAAGGAGAAGACUGCGGAUUCGAGUCCCGUACCAAACG	≤ 0.5
GUUCCGUUGGCGUAAUGGUAAAGCGUCUCCCUCCUAAGGCGAAGACUGCCGGUUCGAGUCCCGUACGGAACG	0.908
GUUCCGUUGGCGUAAUGGUAAAGGGUCUCCCUCCUAAGGAGAGGACUGCGGGUUCGAGUCCCGUACGGAACG	≤ 0.5
GUUCCGUUGGCGUAAUGGUAAAGCGUCUCCCUCCUAAGGAGAAGACUGCGGGUUCGAGUCCCGUUCGGAGCG	0.662

Variant	yeast fitness
GUUCCGUUGGCGUAAUGGUAAAGCGUCUCCCUCCUAAGGAGAAGUCUGCGGGUUCGAGUCCCGUACGGAACG	0.837
GUUCCGUUGGCGUAAUGGUAAAGCGUUUCCCUCCUAAGGAGAAGACUGCGGGUUCGUGUCCCGUACGGAACG	≤ 0.5
GUUCCGUUGGCGUAAUGGUAAAGGGUCUCCCUCCUAAGGAGAUGACUGCGGGUUCGAGUCCAGUACGGAACG	≤ 0.5
GUUCCGUUGGCGUAAUGGUAAAGCGUAUCCCUCCUAAGGAGAAGACUGCGGGUUCGAGUCCCGUACGGAACG	0.718
GUUCCGUUGGCGUAAUGGUAAAGCGUCUCCCUCCUAAGGAGGAGACUGUGGGUUCGAGUCCCGUACGGAACG	≤ 0.5
GUUCCGUUGGCGUAAUGGUAAAGCGUGUCCCUCCUAAGGAGAAGACUGCGGGUUCGAGUCCCGUUCGGAACG	≤ 0.5
GUUCCGUUGGCGUAAUGGUAAAGGGUCUCCCUCCUAAGGAGAAGACUGCGGGUUCGAGUCCCGUACGGAACG	0.507
GUUCCGUUGGCGUAAUGGUAAAGCGUCUCCCUCCUAAGGAGAAGACUGCGGGUUCGUGUCCCGUACAGAACG	0.545
GUUCCGUUGGCGUAAUGGUAAAGCGUUUCCCUCCUAAGGAGAGGAGUGUGGGUUCGAGUCCCGUACGGCACG	≤ 0.5
GUUCCGUUGGCGUAAUGGUAAAGUGUCUCUGUCCUAAGGAGAAGACUGCGGGUUCGAGUCCCGUAUGGAACG	0.615
GUUCCGUUGGCGUAAUGGUAAAGCGUCUCCCUCCUAAGGAGAUGACUGCGGGUUCGAGUACCGUACGGAACG	≤ 0.5
GUUCCGUUGGCGUAAUGGUAAAGCGUGUCCCUCCUAAGGAGAAGACUGCGGGUUCGAGUCCCGUACGUAACG	≤ 0.5
GUUCCGUUGGCGUAAUGGUAAAGGGUCUCCCUCCUAAGGAGAAGACUGCGGGUUCGAGUCCCGUACCAAACG	≤ 0.5
GUUCCGUUGGCGUAAUGGUAAAGCGUCUCCCUCCUAAGGAGUAGACUGCCGGUUCGGGUCCCGUACGGAACG	≤ 0.5
GUUCCGUUGGCGUAAUGGUAAAGGGUCUCCCUCCUAAGGAGAAGACUGCGGGUUCGAGUGCCGUAGGGAACG	0.542
GUUCCGUUGGCGUAAUGGUAAAGCGUCUCCCUCCUAAGGAGAAGACUGCGGGUUCGAGUCCCGUACGGUACG	0.843
GUUCCGUUGGCGUAAUGGUAAAGCGUCUCCCUCCUAAGGAGGAGACUGCGGGUUCGAGUCCCGUACGGAACG	0.923
GUUCCGUUGGCGUAAUGGUAAAGCGUCUCCCUCCUAAGGAGUAGACUGCGGGUUCGAGUCCCGUACGGAACG	0.677
GUUCCGUUGGCGUAAUGGUAAAGCGUCUCCCUCCUAAGGAGCAGACUGCGGGUUCGAGUCCCGUACGGAACG	0.635
